Experimental data as given in ChEMBL document CHEMBL1145544, “Probing distal regions of the A2B adenosine receptor by quantitative structure-activity relationship modeling of known and novel agonists” (J Med Chem, 2008).

Key:
Adenosine receptor A2a [1] = target: T1, Adenosine receptor A2a (Homo sapiens, UniProt P29274); experiment: Displacement of [3H]CGS-21680 from human adenosine A2A receptor expressed in HEK293 cells; type: cell-based
Adenosine receptor A2b = target: T2, Adenosine receptor A2b (Homo sapiens, UniProt P29275); experiment: Agonist activity at human adenosine A2B receptor expressed in CHO cells assessed as stimulation of adenylate cyclase; type: functional, cell-based
T2 sequence (P29275 whole entry): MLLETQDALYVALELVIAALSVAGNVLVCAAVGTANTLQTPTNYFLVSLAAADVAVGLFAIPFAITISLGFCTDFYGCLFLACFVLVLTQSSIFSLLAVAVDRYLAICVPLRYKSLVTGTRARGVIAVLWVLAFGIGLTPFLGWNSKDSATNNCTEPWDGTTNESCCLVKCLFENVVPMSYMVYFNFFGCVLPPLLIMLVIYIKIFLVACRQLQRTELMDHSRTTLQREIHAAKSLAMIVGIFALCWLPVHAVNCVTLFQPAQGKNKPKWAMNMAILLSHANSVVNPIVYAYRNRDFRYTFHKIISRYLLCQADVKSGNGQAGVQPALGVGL
How it was run: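 Stably transfected CHO cells; cAMP accumulation quantified by enzyme immunoassay kit per manufacturer's manual; EC50 derived.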

[2] = target: T3, Adenosine receptor A2b (Homo sapiens) (UniProt P29275); experiment: Agonist activity human adenosine A2B receptor expressed in CHO cells assessed as stimulation of adenylate cyclase relative to NECA; type: functional, cell-based
T3 sequence (whole entry): T2 sequence (P29275 whole entry)
How it was run: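 Stably transfected CHO cells; cAMP accumulation by enzyme immunoassay kit. Relative potency computed as pEC50(compound) minus pEC50(NECA) determined in the same publication.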

Adenosine receptor A1 = target: T4, Adenosine receptor A1 (Homo sapiens, UniProt P30542); experiment: Displacement of [3H]CCPA from human adenosine A1 receptor expressed in CHO cells; type: cell-based
T4 sequence (P30542 whole entry): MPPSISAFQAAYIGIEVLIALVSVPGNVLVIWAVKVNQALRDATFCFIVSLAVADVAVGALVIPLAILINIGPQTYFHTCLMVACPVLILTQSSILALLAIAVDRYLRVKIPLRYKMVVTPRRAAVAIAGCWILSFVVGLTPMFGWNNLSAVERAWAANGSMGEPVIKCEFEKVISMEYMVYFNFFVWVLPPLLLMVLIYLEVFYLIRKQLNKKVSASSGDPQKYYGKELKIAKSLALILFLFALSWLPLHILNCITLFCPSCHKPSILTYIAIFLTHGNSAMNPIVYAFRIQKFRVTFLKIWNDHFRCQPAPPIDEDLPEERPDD

Adenosine receptor A2a [3] = target: T1, Adenosine receptor A2a; experiment: Displacement of [3H]CGS-21680 from human adenosine A2A receptor expressed in HEK293 cells at 10 uM; type: cell-based
How it was run: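 HEK293 membranes expressing receptor; [3H]CGS21680 final 10 nM in 50 mM Tris-HCl pH 7.4, 10 mM MgCl2, 1 h at 25 °C; nonspecific defined by 10 μM NECA; filtration, scintillation counting; percent displacement recorded at single 10 μM concentration.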

[4] = target: T5, Adenosine receptor A1 (Homo sapiens) (UniProt P30542); experiment: Displacement of [3H]CCPA from human adenosine A1 receptor expressed in CHO cells at 10 uM; type: cell-based
T5 sequence (whole entry): T4 sequence (P30542 whole entry)
How it was run: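 CHO membranes expressing receptor; [3H]CCPA final 1.0 nM, Tris-HCl 50 mM pH 7.4 with 10 mM MgCl2, 1 h at 25 °C; nonspecific with 10 μM NECA; filtration and scintillation counting; percent displacement at single 10 μM test concentration.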

T1 sequence (P29274 whole entry): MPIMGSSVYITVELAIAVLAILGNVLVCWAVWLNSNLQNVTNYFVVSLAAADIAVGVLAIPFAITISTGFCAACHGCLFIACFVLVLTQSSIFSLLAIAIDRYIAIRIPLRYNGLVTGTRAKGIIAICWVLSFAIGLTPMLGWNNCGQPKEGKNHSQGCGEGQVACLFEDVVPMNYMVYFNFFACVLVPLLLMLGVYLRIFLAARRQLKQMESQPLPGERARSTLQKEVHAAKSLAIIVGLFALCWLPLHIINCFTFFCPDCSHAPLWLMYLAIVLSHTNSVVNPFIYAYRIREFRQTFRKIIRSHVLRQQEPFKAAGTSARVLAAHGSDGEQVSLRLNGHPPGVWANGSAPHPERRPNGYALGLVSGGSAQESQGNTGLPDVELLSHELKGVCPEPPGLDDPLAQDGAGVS

SMILES	Activity [2]	also measured
NNc1nc(OCCc2c[nH]c3cc(Br)ccc23)nc2c1ncn2[C@@H]1O[C@H](CO)[C@@H](O)[C@H]1O	-0.0944	Ki (Adenosine receptor A2a [1]): 2050 nM; EC50 (Adenosine receptor A2b): 174 nM; Ki (Adenosine receptor A1): 350 nM
O=C(COc1ccc(Nc2nc(OCCc3c[nH]c4cc(Br)ccc34)nc3c2ncn3[C@@H]2O[C@H](CO)[C@@H](O)[C@H]2O)cc1)Nc1ccccc1	-0.0092	Ki (Adenosine receptor A2a [1]): 1150 nM; EC50 (Adenosine receptor A2b): 143 nM; Ki (Adenosine receptor A1): 370 nM
CCNC(=O)[C@H]1O[C@@H](n2cnc3c(Nc4ccc(OCC(=O)Nc5ccncc5)cc4)ncnc32)[C@H](O)[C@@H]1O	0.681	–
CCNC(=O)[C@H]1O[C@@H](n2cnc3c(Nc4ccc(OCC(=O)Nc5ccccc5)cc4)nc(Cl)nc32)[C@H](O)[C@@H]1O	0.561	–
CCCCC#Cc1nc(N)c2ncn([C@@H]3O[C@H](CO)[C@@H](O)[C@H]3O)c2n1	-1.62	–
CCNC(=O)[C@H]1O[C@@H](n2cnc3c(NNC(=O)c4cccs4)nc(Cl)nc32)[C@H](O)[C@@H]1O	-0.097	–
COc1ccc2[nH]cc(CCOc3nc(N)c4ncn([C@@H]5O[C@H](CO)[C@@H](O)[C@H]5O)c4n3)c2c1	-0.951	–
CCNC(=O)[C@H]1O[C@@H](n2cnc3c(N)nc(OCCc4c[nH]c5ccccc45)nc32)[C@H](O)[C@@H]1O	-0.849	–
CCNc1nc(C#C[C@@H](O)c2ccccc2)nc2c1ncn2[C@@H]1O[C@H](CO)[C@@H](O)[C@H]1O	0.517	–
CCNC(=O)[C@H]1O[C@@H](n2cnc3c(NNC(=O)c4ccsc4)nc(Cl)nc32)[C@H](O)[C@@H]1O	-0.449	–
O=S(=O)(O)c1ccc(Nc2ncnc3c2ncn3[C@@H]2O[C@H](CO)[C@@H](O)[C@H]2O)cc1	-1.23	–
O=C(COc1ccc(Nc2nc(OCCc3c[nH]c4cc(Br)ccc34)nc3c2ncn3[C@@H]2O[C@H](CO)[C@@H](O)[C@H]2O)cc1)N1CCCC1	-0.838	Activity (Adenosine receptor A2a [3]): 46%; EC50 (Adenosine receptor A2b): 965 nM; Ki (Adenosine receptor A1): 420 nM
CCNC(=O)[C@H]1O[C@@H](n2cnc3c(NNC(=O)c4sccc4C)nc(Cl)nc32)[C@H](O)[C@@H]1O	-0.327	–
Nc1nc(OCCc2c[nH]c3ccccc23)nc2c1ncn2[C@@H]1O[C@H](CO)[C@@H](O)[C@H]1O	-0.33	–
CCNC(=O)[C@H]1O[C@@H](n2cnc3c(Nc4ccc(OCC(=O)Nc5ccc(C(C)(C)C)cc5)cc4)ncnc32)[C@H](O)[C@@H]1O	0.976	–
CCNC(=O)[C@H]1O[C@@H](n2cnc3c(Nc4ccc(OCC(=O)Nc5ccc(N6CCOCC6)cc5)cc4)ncnc32)[C@H](O)[C@@H]1O	0.287	–
Nc1nc(OCCc2c[nH]c3ccc(F)cc23)nc2c1ncn2[C@@H]1O[C@H](CO)[C@@H](O)[C@H]1O	-0.739	–
CCCCC#Cc1nc(NC(C)C)c2ncn([C@@H]3O[C@H](CO)[C@@H](O)[C@H]3O)c2n1	-1.62	–
CCNC(=O)[C@H]1O[C@@H](n2cnc3c(Nc4ccc(OCC(=O)Nc5ccc(I)cc5C(F)(F)F)cc4)ncnc32)[C@H](O)[C@@H]1O	0.161	–
O=C(NNc1nc(OCCc2c[nH]c3cc(Br)ccc23)nc2c1ncn2[C@@H]1O[C@H](CO)[C@@H](O)[C@H]1O)c1ccco1	-0.315	Activity (Adenosine receptor A2a [3]): 40%; Activity [4]: 29%; EC50 (Adenosine receptor A2b): 289 nM
